Bioassay records (PubChem)
bovine MsrA act: bovine methionine sulfoxide reductase A activation; activation, % at 10.6 µM; purified bovine MsrA, absorbance read-out; AID 602163; 0.3% of 360,000 active; in the data active = activation above about 7.5%;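 also: 0% = vehicle and 100% = reference activator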
MsrA inh: inhibitors of bovine MsrA. 0.75% of 360,000 active. inhibition, % at 15.5 µM. purified bovine MsrA, absorbance read-out; in the data active = inhibition above about 4.5%;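 also: 0% = vehicle wells with enzyme and 100% = reference inhibitor wells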
ASAP1 GAP inh: blocks human ASAP1-stimulated Arf1 GTP hydrolysis | GDP FP detection | AID 624377 | 0.19% of 360,000 active | Q9ULH1 | inhibition, % at 16.5 µM; in the data active = inhibition above about 25%;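 also: 0% = vehicle with enzyme and substrate and 100% = no enzyme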
Target sequence (Q9ULH1 325-724 limits assumed): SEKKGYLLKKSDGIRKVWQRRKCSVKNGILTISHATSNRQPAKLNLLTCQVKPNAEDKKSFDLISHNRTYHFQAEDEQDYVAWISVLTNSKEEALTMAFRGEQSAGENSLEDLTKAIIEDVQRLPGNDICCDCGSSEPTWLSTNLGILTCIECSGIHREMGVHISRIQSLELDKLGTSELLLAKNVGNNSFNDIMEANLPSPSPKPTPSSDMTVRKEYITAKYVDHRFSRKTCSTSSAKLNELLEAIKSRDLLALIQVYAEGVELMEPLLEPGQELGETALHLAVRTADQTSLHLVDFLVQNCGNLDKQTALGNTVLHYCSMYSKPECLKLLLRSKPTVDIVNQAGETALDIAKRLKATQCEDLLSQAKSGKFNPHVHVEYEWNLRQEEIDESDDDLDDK
HGIII-sPLA2 inh: Inhibits HGIII-sPLA2 liposome hydrolysis, primary screen; QFRET BODIPY PC-A2 liposome hydrolysis, fluorescence; inhibition, % at 12.2 µM; 0.56% of 370,000 active; AID 743126;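 active = inhibition above mean plus 3 SD of compounds lying within the high and low control bounds, cut at about 19% in these data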;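 also: 0% = median of test compound wells and 100% = no enzyme DMSO wells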
ARFGAP1 inhibitor: rat ARFGAP1 inhibition. Q62848. Arfgap1-stimulated ARF1 GTP hydrolysis, GDP FP detection. inhibition, % at 16.5 µM. 0.26% of 360,000 active;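 active = inhibition above a per-plate limit, mean inhibition of low control wells plus 3 SD, cut at about 25% in these data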;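 also: 0% = DMSO wells with enzyme and 100% = wells lacking Arfgap1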
Target sequence (Q62848 1-136 limits assumed): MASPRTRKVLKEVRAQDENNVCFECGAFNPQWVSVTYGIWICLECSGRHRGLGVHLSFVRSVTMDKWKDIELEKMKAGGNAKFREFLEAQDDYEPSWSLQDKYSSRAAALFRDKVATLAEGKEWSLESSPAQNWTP
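System: truncated rat Arfgap1 GAP domain / Benchmarks: high control wells lacking Arfgap1, low control full reaction with DMSO / Times: compound-enzyme preincubation 20 min, reaction 120 min, detection 60 min, 25 °C / Repeats: one replicate per compound / Also added: human ARF1(Δ1-17)-GTP substrate / Measured by: Tracer-displacement fluorescence polarization with EDTA stop, 620/688 nm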
Rev-erbA mod: modulates human Rev-erb alpha binding to DNA; 0.79% of 370,000 active; Rev-erbα–FITC-DNA binding, fluorescence polarization, 90 min; activity, % at 10 µM;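 active = activity above about 14%, limit read from the data; passing the limit was not always enough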;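 also: 0% = DMSO wells with 35 nM protein and 100% = DMSO wells with 750 nM protein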
MsrA act confirm: bovine methionine sulfoxide reductase A activation confirmed; shares compounds with bovine MsrA act; purified bovine MsrA, absorbance read-out; activation, % at 10.6 µM; 12% of 1,000 active; in the data active = activation above about 4%;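 also: enzyme coupled to thioredoxin and thioredoxin reductase with NADPH; 0% = vehicle wells and 100% = reference activator wells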
An asterisk follows results filed as active; · = no result shown. This is a sample that favours compounds with a hit; in the whole collection about 2.7% have one here.

SMILES	bovine MsrA act	MsrA inh	ASAP1 GAP inh	HGIII-sPLA2 inh	ARFGAP1 inhibitor	Rev-erbA mod	MsrA act confirm
COc1ccc(C(CNC(=O)c2cccc(N(C)C)c2)N2CCCC2)cc1 (centres undefined)	9.0*	2	-1	3	3	3	0
O=C(COCc1ccccc1)N1CC[C@H]2[C@H](CCCN2Cc2ccc(F)cc2)C1	·	·	·	1	·	-7	·
CCCCC(=O)O[C@]1(C(=O)CO)[C@@H](C)CC2C3CCC4=CC(=O)C=C[C@]4(C)[C@@]3(F)C(O)C[C@@]21C (some centres undefined)	·	·	·	·	·	-4	·
O=C(O)c1ccc(CN2C[C@@H](CO)O[C@@H](n3cnc4c(NCc5ccco5)ncnc43)C2)cc1	-8	1	3	0	-14	3	·
CCOc1ccc(N(C)c2ccc(/C=C3/SC(=S)NC3=O)cc2)cc1	-8	1	2	2	0	17	·
OC12CCCCC1C(c1ccc3c(c1)OCO3)N(Cc1ccc(F)cc1)CC2 (centres undefined)	9.5*	0	5	-10	15	0	0
Cc1[nH]c2c(C)cccc2c1CC(=O)O	-4	0	-3	-1	6	1	·
Cc1occc1-c1nnc(SCC(=O)Nc2ccccn2)n1-c1ccccc1	·	·	·	-6	·	0	·
CC1(C(=O)Nc2cccc(NS(C)(=O)=O)c2)Cc2c(-c3cccc(C(N)=O)c3)ccnc2O1 (centres undefined)	-3	-1	8	-1	0	2	·
CCCCCCCCN1C(=O)[C@@H](CC(=O)NCc2cccs2)C[C@@]2(C(=O)OC)C1=C[C@H](COCc1ccccc1)O[C@@H]2C	·	·	·	-6	·	8	·
Cc1c(/C=N/Nc2nc3ccccc3[nH]2)c2ccccc2n1C	-4	-1	9	6	0	2	·
O=S(=O)(c1ccc(SCc2c(F)cccc2Cl)nc1)N1CCCC1	1	1	-14	5	-5	14	·
O=C(O)c1cccc2c1C(=O)c1ccccc1-2	-4	0	1	-2	4	1	·
COc1ccccc1-c1cnc2c(c1)C(=O)N([C@@H](C)CO)C[C@@H](C)[C@H](CN(C)C(=O)c1cccnc1)O2	-1	0	-7	1	7	-3	·
COc1ccc2c(c1)N[C@@](CCN1C(=O)c3ccccc3C1=O)(c1[nH]c3ccccc3c1CCN1C(=O)c3ccccc3C1=O)C2=O	·	·	·	1	·	-2	·
S=c1[nH]nc(-c2ccncc2)n1Cc1ccccc1	8.5*	1	13	11	-9	-2	1
Cc1cc(=O)[nH]c(SCC(=O)N2CCc3ccccc3C2)n1	9.5*	-2	-3	6	4	3	1
c1ccc2c(c1)nc(N1CCOCC1)c1nncn12	-1	4.6*	2	2	4	-2	·
C=CCN(CC#CC(=C)C)Cc1ccc(OC)cc1OC	·	·	·	7	·	-4	·
COc1ccccc1NC(=O)COC(=O)C12CC3CC(CC(Cl)(C3)C1)C2	15*	-1	2	-4	12	-3	-2
CN1CCN(C(=O)Nc2cccc(-c3ccccc3)c2)CC1	-5	4.6*	-8	9	14	3	·
CCOC(=O)NN1C(=O)c2ccccc2NC1c1ccc(N(C)C)cc1 (centres undefined)	-4	3	-1	-5	-2	-2	·
COc1ccc(C)cc1S(=O)(=O)Nc1cccc(SC)c1	8.8*	0	-2	-24	5	-4	-2
COC(=O)c1sccc1NC(=O)CSc1ccccc1NS(=O)(=O)c1ccccc1Cl	8.3*	1	-11	-56	-5	6	-5
Nc1nnc(CC(=O)N/N=C/c2ccc(-c3ccc(F)cc3)o2)s1	-3	6.1*	-11	-18	-2	4	·
SMILES	bovine MsrA act	MsrA inh	ASAP1 GAP inh	HGIII-sPLA2 inh	ARFGAP1 inhibitor	Rev-erbA mod	MsrA act confirm
CC(C)(C)NC(=O)/C=C/c1ccc(C(F)(F)F)cc1	8.2*	0	-2	-3	4	5	-1
Nc1nc2ccccc2n1/N=C/c1ccc([N+](=O)[O-])s1	8.0*	3	-3	2	0	11	7.8*
COC(=O)c1cc(CC(=O)c2ccc(O)cc2O)c(C)o1	-4	7.2*	-4	-19	10	-6	·
O=C(Nc1ccc(F)cc1)OCc1cn(Cc2ccc(F)cc2F)nn1	·	·	·	-9	·	-3	·
O=C(NCc1cccc(C(F)(F)F)c1)C1C(=O)Nc2ccccc2C(=O)N1C1CCCC1 (centres undefined)	·	-1	-3	0	-15	-3	·
COc1cccc2c(=O)cc(C)n(CC(=O)Nc3ccc(C)c(C)c3)c12	9.4*	0	3	-11	-12	1	0
CCN(CC)CC(C)(C)C(=O)/C=C/c1ccc(/C=C/C(=O)C(C)(C)CN(CC)CC)cc1	2	12*	-2	-6	-1	2	·
COc1ccc(Cn2ccnc2SCC(=O)Nc2ccccc2F)cc1	-3	-1	5	-10	-4	0	·
Cc1cccc(NC(=S)N=Nc2c(O)n(CN3CCOCC3)c3ccccc23)c1C	-2	2	7	23*	3	4	·
C[n+]1c(-c2ccccc2)cc2c(=Cc3ccccc3)c3ccccc3n21	19*	12*	11	19	13	2	9.6*
Cc1cc(C)n(-c2ccc(C(=O)Nc3ccc4c(c3)OCO4)cc2)n1	8.4*	1	3	-3	5	4	-6
O=C(OC12CCCN(C1)/C(=C/c1ccccc1)C2)c1ccccc1 (centres undefined)	·	·	·	4	·	5	·
O=C1c2ccccc2C2N1CCCN2C(=O)c1sc2ccccc2c1Cl (centres undefined)	-2	0	2	2	5	10	·
CCCC(=O)Nc1ccc(C(=O)COC(=O)C2=COCCO2)cc1	8.1*	0	14	0	7	1	0
CC(C)NC(=O)C1(C#N)C=C1c1ccccc1 (centres undefined)	-3	0	5	-12	6	2	·
CC(=O)c1c(C)n(-c2ccc(Cl)cc2)c2ccc(O)cc12	7.8*	-1	-5	-4	5	2	0
Cc1oc2c(CN(C)C)c(O)ccc2c(=O)c1-c1cscn1	-5	4.8*	12	0	-10	-7	·
Cc1cc(Cl)ccc1OCc1n[nH]c(=S)n1C1CCCCC1	8.6*	0	12	-22	0	-3	0
CCN(CC)c1ccc(-c2sc(Nc3ccccc3)n[n+]2-c2ccc(F)cc2)cc1	17*	3	-22	7	-5	6	4.0*
Cc1cccn2c(=O)c3cc(C(=O)NC4CCCCC4)c(=N)n(Cc4ccccc4)c3nc12	-4	-1	-11	2	4	6	·
COC(=O)[C@]12C[C@H](CC(=O)NCCC(C)C)C(=O)N(CCc3ccc(OC)c(OC)c3)C1=C[C@H](C(C)C)O[C@@H]2C1CC1	·	·	·	5	·	10	·
Cc1ccc2cc(/C=C(\C#N)C(N)=O)c(N3CCCCC3)nc2c1	2	1	-6	3	4	4	·
Cc1ccccc1OC(=O)n1c(=S)oc2cc(Cl)ccc21	9.0*	0	-13	6	-4	-3	0
CN(C)c1ccc(C(=O)C(=O)c2ccccc2)cc1	-5	4.6*	3	7	-2	-7	·
CN(C)c1nc(NC(C)(C)C)nc(SCC(=O)Nc2ccccc2)n1	7.7*	0	-2	-23	-12	1	-3
